Laboratory results as given in ChEMBL document CHEMBL5380838, “Novel Aryl Sulfonamide Derivatives as NLRP3 Inflammasome Inhibitors for the Potential Treatment of Cancer” (J Med Chem, 2023).
The source made the active and inactive calls. The rule behind the calls is not given here.

What was measured:
[1] = tested on: THP-1; assay: Cytotoxicity against human THP-1 cells assessed as reduction in cell viability at 1 uM measured after 48 hrs by RealTime-Glo MT assay; type: toxicity, cell-based; details: thp-1, 48 h
In short: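 THP-1 cells (10 × 10^4/well) treated with inhibitors at 1 µM and kept 48 h; RealTime-Glo reagent added, luminescence read every 12 h as a proxy for metabolically active cells; means of RLU ± SEM.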

[2] = Metabolic stability in mouse liver microsomes assessed as intrinsic clearance measured per mg protein at 1 uM measured upto 60 mins by LC-MS/MS analysis; type: ADME, Microsome; details: read-out: CLH
In short: (§1)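 Pooled human or CD-1 male mouse liver microsomes at 0.5 mg/mL with test compound 1 µM in 50 mM phosphate pH 7.4 and 3 mM MgCl2, preincubated 10 min at 37 °C. Percent parent remaining vs 0 min measured by LC-MS/MS. Cli = k/microsomal conc. × 1000; mean ± SD, n = 2.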

[3] = tested on: THP-1; assay: Suppression of IL-1beta processing in LPS-treated human THP-1 cells at 1 to 1000 nM incubated for 30 mins followed by ATP stimulation for 1 hr by ELISA method; type: functional, cell-based; details: dose 1-1000 nM, time 90.0 min
[4] = tested on: BMDM; assay: Effect on ASC level in LPS-treated mouse BMDM cells at 1 uM incubated for 30 mins followed by ATP stimulation for 1 hr by Hoechst staining based microscopy; type: functional, cell-based; details: time 90.0 min
In short: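 BMDMs primed with LPS 1 µg/mL for 2 h, given DMSO or compound 1 µM for 30 min, then 5 mM ATP for 1 h. Cells fixed in 4% PFA, permeabilized with 0.1% Triton X-100, stained with anti-ASC overnight at 4 °C plus fluorescent secondary, nuclei Hoechst 1 µM; confocal imaging with 63× oil objective.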

[5] = Clast in C57BL/6 mouse at 25 mg/kg, ip measured for 0.083 to 24 hrs by LC-MS/MS analysis; type: ADME, organism-based; details: in vivo, time 0.083-24 hrs
In short: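 Female C57BL/6 mice, 8 weeks old, 25–30 g, given a single IP dose of 25 mg/kg. Sampling at 5 and 20 min and 1, 2, 3, 6, 8 and 24 h, 3 mice per timepoint; Li-heparin plasma from the cava vein. ACN/MeOH precipitation with diclofenac internal standard, then LC-MS/MS in ESI(−) MRM mode, range 1–2000 ng/mL. Noncompartmental analysis, linear trapezoidal AUC.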

[6] = tested on: B16-F10; assay: Effect on total caspase-1 expression in cytosolic luciferase-transfected mouse B16-F10 cells xenografted in C57BL/6 mouse at 25 mg/kg, ip administered thrice weekly measured after 14 days by Western blot analysis; type: functional, organism-based; details: time 14.0 day
In short: (§2)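 Tumors from luciferase-expressing B16-F10 grafts in C57BL/6 mice, dosed IP at 25 mg/kg thrice weekly (DMSO controls), were excised at endpoint and homogenized in sucrose/HEPES/IGEPAL lysis buffer. Lysates were western blotted and bands expressed as fold ratio over β-actin (n = 5).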

[7] = tested on: B16-F10; assay: Effect on ASC expression in cytosolic luciferase-transfected mouse B16-F10 cells xenografted in C57BL/6 mouse at 25 mg/kg, ip administered thrice weekly measured after 14 days by Western blot analysis; type: functional, organism-based; details: time 14.0 day; in short: as §2
[8] = tested on: THP-1; assay: Suppression of caspase-1 expression in LPS-treated human THP-1 cells at 1 to 1000 nM incubated for 30 mins followed by ATP stimulation for 1 hr by […]; type: functional, cell-based; details: dose 1-1000 nM, time 90.0 min
In short: (§3)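 PMA-differentiated THP-1 cells (1 × 10^6/well) primed with LPS 1 µg/mL for 3 h, then DMSO or compound in serum-free medium for 30 min, then 5 mM ATP for 1 h. RIPA lysates (20 µg) and concentrated supernatants run on SDS-PAGE and western blotted for NLRP3, ASC, caspase-1 and IL-1β, normalized to GAPDH; three independent experiments.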

[9] = tested on: BMDM; assay: Effect on NLRC4 inflammasome activation in LPS-treated mouse BMDM cells assessed as IL-1beta release at 1 uM incubated for 30 mins followed by Salmonella typhimurium flagellin stimulation for 2 hrs by ELISA method; type: functional, cell-based; details: time 150.0 min
In short: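 BMDMs primed with LPS 100 ng/mL for 3 h, then compound 1 µM in serum-free medium for 30 min, then flagellin 100 ng/mL for 2 h; supernatant mouse IL-1β by ELISA.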

[10] = tested on: B16-F10; assay: Antitumor activity against cytosolic luciferase-transfected mouse B16-F10 cells xenografted in C57BL/6 mouse assessed as tumor reduction at 25 mg/kg, ip administered thrice weekly measured after 14 days by bioluminescence assay; type: functional, organism-based; details: time 14.0 day
In short: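 Female C57BL/6 mice aged 6–8 weeks inoculated subcutaneously with 1 × 10^6 B16-F10 cells stably expressing cytosolic luciferase. From day 5, IP dosing of 25 mg/kg thrice weekly, DMSO for controls, five mice per group. Imaging after IP D-luciferin 150 mg/kg under 2.5% isoflurane, read after 15 min. Caliper volume = π/6 × a × b². Tumors excised day 14.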

[11] = tested on: THP-1; assay: Suppression of caspase-1 p10 expression in LPS-treated human THP-1 cells at 1 to 1000 nM incubated for 30 mins followed by ATP stimulation for 1 hr […]; type: functional, cell-based; details: dose 1-1000 nM, time 90.0 min
[12] = tested on: BMDM; assay: Effect on AIM2 inflammasome activation in LPS-treated mouse BMDM cells assessed as IL-1beta release at 1 uM incubated for 30 mins followed by Poly (dA:dT) stimulation for 4 hrs by ELISA method; type: functional, cell-based; details: time 270.0 min
In short: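 BMDMs primed with LPS 100 ng/mL for 3 h, then compound 1 µM in serum-free medium for 30 min, then poly(dA:dT) 1 µg/mL transfected with lipofectamine 2000 for 4 h; supernatant mouse IL-1β by ELISA.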

[13] = Metabolic stability in human liver microsomes assessed as intrinsic clearance measured per mg protein at 1 uM measured upto 60 mins by LC-MS/MS analysis; type: ADME, Microsome; details: read-out: CLH; in short: as §1
[14] = tested on: B16-F10; assay: Effect on NLRP3 expression in cytosolic luciferase-transfected mouse B16-F10 cells xenografted in C57BL/6 mouse at 25 mg/kg, ip administered thrice weekly measured after 14 days by Western blot analysis; type: functional, organism-based; details: time 14.0 day; in short: as §2
[15] = tested on: B16-F10; assay: Antiproliferative activity against cytosolic luciferase-transfected mouse B16-F10 cells xenografted in C57BL/6 mouse assessed as effect on cell growth at 25 mg/kg, ip administered thrice weekly measured after 5 days; type: functional, organism-based; details: time 5.0 day
[16] = tested on: B16-F10; assay: Effect on cleaved caspase-1 expression in cytosolic luciferase-transfected mouse B16-F10 cells xenografted in C57BL/6 mouse at 25 mg/kg, ip administered thrice weekly measured after 14 days by Western blot analysis; type: functional, organism-based; details: time 14.0 day; in short: as §2
[17] = tested on: B16-F10; assay: Effect on pro-IL-1beta expression in cytosolic luciferase-transfected mouse B16-F10 cells xenografted in C57BL/6 mouse at 25 mg/kg, ip administered thrice weekly measured after 14 days by Western blot analysis; type: functional, organism-based; details: time 14.0 day; in short: as §2
[18] = tested on: THP-1; assay: Suppression of NLRP3 expression in LPS-treated human THP-1 cells at 1 to 1000 nM incubated for 30 mins followed by ATP stimulation for 1 hr […]; type: functional, cell-based; details: dose 1-1000 nM, time 90.0 min
[19] = Metabolic stability in mouse liver microsomes assessed as half life measured per mg protein at 1 uM measured upto 60 mins by LC-MS/MS analysis; type: ADME, Microsome; in short: as §1
[20] = tested on: THP-1; assay: Suppression of ASC expression in LPS-treated human THP-1 cells at 1 to 1000 nM incubated for 30 mins followed by ATP stimulation for 1 hr […]; type: functional, cell-based; details: dose 1-1000 nM, time 90.0 min; in short: as §3

microsomal CLint at 1 µM [2]: 4.8 µL/min/mg
Clast [5]: 67 ng/mL
microsomal CLint at 1 µM [13]: 45.8 µL/min/mg
half-life at 1 µM [19]: 4.8 h
Structure (SMILES): CC(C)[C@H](NS(=O)(=O)c1ccc([N+](=O)[O-])cc1)C(=O)Nc1c2c(cc3c1CCC3)CCC2
Activity [1]: Non-Toxic
Activity [3]: Active
Activity [4]: inactive
Activity [6]: inactive
Activity [7]: inactive
Activity [8]: inactive
Activity [9]: inactive
Activity [10]: Active
Activity [11]: Active
Activity [12]: inactive
Activity [14]: inactive
Activity [15]: inactive
Activity [16]: inactive
Activity [17]: inactive
Activity [18]: inactive
Activity [20]: inactive
